Results gathered from unrelated publications.
Protocols differ between the studies behind these lines.
Cell line: DU-145
Observed: cell growth or viability

SMILES | method | time | GI50 [µM]
COc1ccc(C(=O)/C=C/c2ccccc2Br)cc1S(N)(=O)=O | SRB | 48 h | 3.3
COc1cc2c(cc1O)CCN(Cc1cccc(OC)c1OC)C2 | WST-1 | 96 h | > 100
COc1cc(-c2ccc(-c3ccc(C(=N)N)nc3)s2)cc(OC)c1OC |  |  | 3.45
COc1ccc(C(=O)/C=C/c2cccc(Cl)c2)cc1S(N)(=O)=O | SRB | 48 h | 3.6
COc1cc2c(cc1OS(N)(=O)=O)CCN(Cc1cc(Cl)c(OC)c(OC)c1)C2 | WST-1 | 96 h | 0.04
COc1ccc(C(=O)/C=C/c2cccnc2)cc1S(N)(=O)=O | SRB | 48 h | 11.2
COc1ccc(OC)c(CN2CCc3cc(OS(N)(=O)=O)c(OC)cc3C2)c1 | WST-1 | 96 h | 2.61
CC(=O)O[C@H]1C(=O)[C@@]2(C)[C@H]([C@H](OC(=O)c3ccccc3)[C@]3(O)C[C@H](OC(=O)[C@H](O)[C@@H](NC(=O)c4ccccc4)c4ccccc4)C(C)=C1C3(C)C)[C@]1(OC(C)=O)CO[C@@H]1C[C@@H]2O | WST-1 | 96 h | 0.004
COc1ccccc1/C=C/C(=O)c1ccc(OC)c(S(N)(=O)=O)c1 | SRB | 48 h | 3.2
COc1cccc(Oc2ccccc2NC(=O)CNC(=O)c2cccc3ccccc23)c1 | SRB | 48 h | 0.708
COc1cc2c(cc1OS(N)(=O)=O)CCN(Cc1cccc(C(C)=O)c1)C2 | WST-1 | 96 h | 1.85
COc1ccc(C(=O)/C=C/c2c(F)cccc2Cl)cc1S(N)(=O)=O | SRB | 48 h | 3.3
CCOc1c(OC)cc(CN2CCc3cc(OS(N)(=O)=O)c(OC)cc3C2)cc1OC | WST-1 | 96 h | 0.1
COc1cc2c(cc1O)CCN(S(=O)(=O)c1ccccc1OC)C2 | WST-1 | 96 h | > 100
S=C([S][Au-][P+](CCCCCC[P+]([Au-][S]C(=S)n1cccn1)(c1ccccc1)c1ccccc1)(c1ccccc1)c1ccccc1)n1cccn1 |  |  | 1.31
COc1cc2c(cc1O)CCN(Cc1cc(Br)c(OC)c(OC)c1)C2 | WST-1 | 96 h | 0.3
COc1cc2c(cc1O)CCN(Cc1ccc(OC)c(OC)c1OC)C2 | WST-1 | 96 h | > 100
COc1cc2c(cc1O)CCN(Cc1cc(Cl)c(OC)c(OC)c1)C2 | WST-1 | 96 h | 0.9
COc1ccc(-c2ccc(-c3ccc(C(=N)N)nc3)s2)cc1 |  |  | 1.77
